According to ChEMBL document CHEMBL4715736, “Identification of anticancer agents based on the thieno[2,3-b]pyridine and 1H-pyrazole molecular scaffolds” (2016):

Experiments:
Format in all cases: functional
UACC-257 = assay: Growth inhibition of human UACC-257 cells assessed as cell growth at 0.1 uM incubated for 48 hrs by sulforhodamine B assay relative to control; conditions: read-out: Activity
RXF 393 = assay: Growth inhibition of human RXF 393 cells incubated for 48 hrs by sulforhodamine B assay; conditions: for CC50: read-out: LC50 (the source's name)
Procedure, shortened: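 NCI DTP 60-line human tumour panel. Dose-response curves were run only for ligands active in the initial 10 µM screen. GI50 (concentration giving 50% of maximal inhibition of proliferation) and TGI (concentration giving total growth inhibition) were derived from these curves.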

HCT-116 = assay: Growth inhibition of human HCT-116 cells assessed as cell growth at 100 uM incubated for 48 hrs by sulforhodamine B assay relative to control; conditions: read-out: Activity
EKVX [1] = assay: Growth inhibition of human EKVX cells assessed as cell growth at 10 uM incubated for 48 hrs by sulforhodamine B assay relative to control; conditions: read-out: Activity
HL-60(TB) [2] = assay: Growth inhibition of human HL-60(TB) cells assessed as cell growth at 0.01 uM incubated for 48 hrs by sulforhodamine B assay relative to control; conditions: read-out: Activity
Procedure, shortened: (§1)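 Screened by the NCI Developmental Therapeutics Program on its panel of 60 human tumour cell lines. Compounds were first tested at a single 10 µM dose, and compounds active there went to dose-response curves. Growth is expressed relative to untreated control (100%). GI50 (50% of maximal proliferation inhibition) and TGI (total growth inhibition) were derived from the dose-response data.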

HL-60(TB) [3] = assay: Growth inhibition of human HL-60(TB) cells assessed as cell growth at 100 uM incubated for 48 hrs by sulforhodamine B assay relative to control; conditions: read-out: Activity; procedure, shortened: as §1
EKVX [4] = assay: Growth inhibition of human EKVX cells assessed as cell growth at 0.1 uM incubated for 48 hrs by sulforhodamine B assay relative to control; conditions: read-out: Activity
HL-60(TB) [5] = assay: Growth inhibition of human HL-60(TB) cells assessed as cell growth at 0.1 uM incubated for 48 hrs by sulforhodamine B assay relative to control; conditions: read-out: Activity; procedure, shortened: as §1
EKVX [6] = assay: Growth inhibition of human EKVX cells assessed as cell growth at 100 uM incubated for 48 hrs by sulforhodamine B assay relative to control; conditions: read-out: Activity
EKVX [7] = assay: Growth inhibition of human EKVX cells assessed as cell growth at 0.01 uM incubated for 48 hrs by sulforhodamine B assay relative to control; conditions: read-out: Activity
HL-60(TB) [8] = assay: Growth inhibition of human HL-60(TB) cells assessed as cell growth at 1 uM incubated for 48 hrs by sulforhodamine B assay relative to control; conditions: read-out: Activity; procedure, shortened: as §1
HL-60(TB) [9] = assay: Growth inhibition of human HL-60(TB) cells incubated for 48 hrs by sulforhodamine B assay; procedure, shortened: as §1
EKVX [10] = assay: Growth inhibition of human EKVX cells assessed as cell growth at 1 uM incubated for 48 hrs by sulforhodamine B assay relative to control; conditions: read-out: Activity
EKVX [11] = assay: Growth inhibition of human EKVX cells incubated for 48 hrs by sulforhodamine B assay

SMILES: Nc1c(C(=O)Nc2ccccc2)sc2nc3c(cc12)CN(Cc1ccccc1)CC3
- growth at 0.1 µM (UACC-257): 95%
- GI50 (RXF 393): 3.15 µM
- TGI (RXF 393): 54.2 µM
- CC50 (RXF 393): > 100 µM
- growth at 100 µM (HCT-116): 17%

SMILES: COc1ccc(S(=O)(=O)n2ccc(-c3ccc4c(c3)CCC(C)(C)O4)n2)cc1
- growth at 10 µM (EKVX [1]): 51.6%

SMILES: Cc1cc(C)c(NC(=O)c2sc3nc4c(cc3c2N)CN(Cc2ccccc2)CC4)c(C)c1
- growth at 0.1 µM (UACC-257): 93%
- GI50 (RXF 393): 2.45 µM
- TGI (RXF 393): 18.5 µM
- CC50 (RXF 393): > 100 µM
- growth at 100 µM (HCT-116): -64%

SMILES: CN1CCc2nc3sc(C(N)=O)c(N)c3c(-c3cccs3)c2C1
- growth at 0.01 µM (HL-60(TB) [2]): 110%
- growth at 0.1 µM (UACC-257): 105%
- growth at 100 µM (HL-60(TB) [3]): -19%
- GI50 (RXF 393): 1.11 µM
- TGI (RXF 393): 3.63 µM
- CC50 (RXF 393): > 100 µM
- growth at 0.1 µM (EKVX [4]): 92%
- growth at 0.1 µM (HL-60(TB) [5]): 104%
- growth at 100 µM (EKVX [6]): 5%
- growth at 100 µM (HCT-116): 3%
- growth at 10 µM (EKVX [1]): 17%
- growth at 0.01 µM (EKVX [7]): 100%
- growth at 1 µM (HL-60(TB) [8]): 95%
- GI50 (HL-60(TB) [9]): 2.5 µM
- LC50 (HL-60(TB) [9]): > 100 µM
- TGI (HL-60(TB) [9]): 6.97 µM
- growth at 1 µM (EKVX [10]): 91%
- GI50 (EKVX [11]): 3.54 µM
- TGI (EKVX [11]): > 100 µM
- CC50 (EKVX [11]; read-out: LC50 (the source's name)): > 100 µM

SMILES: COc1cccc(NC(=O)c2sc3nc4c(cc3c2N)CN(Cc2ccccc2)CC4)c1
- growth at 0.1 µM (UACC-257): 91%
- GI50 (RXF 393): 2.71 µM
- TGI (RXF 393): 12.9 µM
- CC50 (RXF 393): > 100 µM
- growth at 100 µM (HCT-116): 2%

SMILES: CCc1ccccc1NC(=O)c1sc2nc3c(cc2c1N)C(=O)CCC3
- growth at 0.01 µM (HL-60(TB) [2]): 101%
- growth at 0.1 µM (UACC-257): 79%
- growth at 100 µM (HL-60(TB) [3]): -5%
- GI50 (RXF 393): 0.163 µM
- TGI (RXF 393): 0.777 µM
- CC50 (RXF 393): > 100 µM
- growth at 0.1 µM (HL-60(TB) [5]): 87%
- growth at 100 µM (HCT-116): 6%
- growth at 1 µM (HL-60(TB) [8]): 6%
- GI50 (HL-60(TB) [9]): 0.304 µM
- LC50 (HL-60(TB) [9]): > 100 µM
- TGI (HL-60(TB) [9]): 42 µM

SMILES: Cc1ccc(NC(=O)c2sc3nc4c(cc3c2N)C(=O)CCC4)cc1C
- growth at 0.01 µM (HL-60(TB) [2]): 99%
- growth at 0.1 µM (UACC-257): 92%
- growth at 100 µM (HL-60(TB) [3]): -33%
- GI50 (RXF 393): 0.222 µM
- CC50 (RXF 393): > 100 µM
- growth at 0.1 µM (HL-60(TB) [5]): 105%
- growth at 100 µM (HCT-116): 8%
- growth at 1 µM (HL-60(TB) [8]): 6%
- GI50 (HL-60(TB) [9]): 0.36 µM
- LC50 (HL-60(TB) [9]): > 100 µM
- TGI (HL-60(TB) [9]): 1.72 µM

SMILES: Cc1cccc(NC(=O)c2sc3nc4c(cc3c2N)C(=O)CCC4)c1
- growth at 0.1 µM (UACC-257): 58%
- GI50 (RXF 393): 0.167 µM
- TGI (RXF 393): ≥ 100 µM
- CC50 (RXF 393): > 100 µM
- growth at 100 µM (HCT-116): 10%

SMILES: CCc1cccc(C)c1NC(=O)c1sc2nc3c(cc2c1N)C(=O)CCC3
- growth at 0.01 µM (HL-60(TB) [2]): 96%
- growth at 0.1 µM (UACC-257): 82%
- growth at 100 µM (HL-60(TB) [3]): -52%
- GI50 (RXF 393): 0.202 µM
- CC50 (RXF 393): > 100 µM
- growth at 0.1 µM (HL-60(TB) [5]): 96%
- growth at 100 µM (HCT-116): 4%
- growth at 1 µM (HL-60(TB) [8]): 2%
- GI50 (HL-60(TB) [9]): 0.319 µM
- LC50 (HL-60(TB) [9]): ≥ 100 µM
- TGI (HL-60(TB) [9]): ≥ 100 µM
